For orientation: IC50 means the concentration that inhibits the measured activity by half.

Experiment [1] has as its system Radical scavenging activity. Description: Antioxidant activity assessed as DPPH radical scavenging activity. It counts as functional. Put shortly: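 Radical scavenging against DPPH with rutin as the reference standard. The value is the concentration in µM needed to scavenge 50% of DPPH free radicals.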
In general terms: The DPPH test is a chemical assay of radical scavenging.

The target of experiment [2] is Acetylcholinesterase (Homo sapiens) (UniProt P22303). Description: Inhibition of acetylcholinesterase at 1.0 uM by TLC screening assay.
A further experiment has as its target T1, Acetylcholinesterase (Rattus norvegicus, UniProt P37136).
T1 sequence (P37136 whole entry): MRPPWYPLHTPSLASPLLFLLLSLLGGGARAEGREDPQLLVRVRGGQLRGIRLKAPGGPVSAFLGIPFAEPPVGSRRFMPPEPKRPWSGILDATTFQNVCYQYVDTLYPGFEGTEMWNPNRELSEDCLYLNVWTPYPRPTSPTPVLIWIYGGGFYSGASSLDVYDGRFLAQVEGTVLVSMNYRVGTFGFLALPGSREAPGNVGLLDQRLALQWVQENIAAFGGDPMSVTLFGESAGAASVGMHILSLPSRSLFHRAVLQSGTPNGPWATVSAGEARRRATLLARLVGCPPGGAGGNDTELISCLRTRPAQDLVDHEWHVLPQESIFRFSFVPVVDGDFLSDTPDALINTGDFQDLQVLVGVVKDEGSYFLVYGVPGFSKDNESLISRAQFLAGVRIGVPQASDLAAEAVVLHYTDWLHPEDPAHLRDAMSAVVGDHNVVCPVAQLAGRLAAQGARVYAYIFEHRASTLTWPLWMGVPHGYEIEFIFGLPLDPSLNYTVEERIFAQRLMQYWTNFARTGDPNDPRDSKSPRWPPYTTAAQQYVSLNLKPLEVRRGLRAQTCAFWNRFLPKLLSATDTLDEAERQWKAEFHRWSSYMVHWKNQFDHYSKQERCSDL
Description: Inhibition of rat brain acetylcholinesterase by colorimetric method.

Experiment [3] concerns the target Acetylcholinesterase (Homo sapiens) (UniProt P22303). Briefly: Inhibition of acetylcholinesterase at 0.1 uM by TLC screening assay. Summed up: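 TLC bioautography on silica gel. Samples in MeOH or MeOH-CH2Cl2 at 0.1 and 1.0 mM were spotted (2 µL), with physostigmine and galanthamine references at 0.1 and 0.01 µM. The plate was sprayed to saturation with 1:1 1 mM DTNB/[…] iodide in buffer, dried 5 min, then sprayed with 3 U/mL AChE. White spots on a yellow background were scored as inhibition.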

Active and inactive are the calls of the source. No cut-off for these calls is given here.

Chain of Acetylcholinesterase (Homo sapiens) (P22303 whole entry): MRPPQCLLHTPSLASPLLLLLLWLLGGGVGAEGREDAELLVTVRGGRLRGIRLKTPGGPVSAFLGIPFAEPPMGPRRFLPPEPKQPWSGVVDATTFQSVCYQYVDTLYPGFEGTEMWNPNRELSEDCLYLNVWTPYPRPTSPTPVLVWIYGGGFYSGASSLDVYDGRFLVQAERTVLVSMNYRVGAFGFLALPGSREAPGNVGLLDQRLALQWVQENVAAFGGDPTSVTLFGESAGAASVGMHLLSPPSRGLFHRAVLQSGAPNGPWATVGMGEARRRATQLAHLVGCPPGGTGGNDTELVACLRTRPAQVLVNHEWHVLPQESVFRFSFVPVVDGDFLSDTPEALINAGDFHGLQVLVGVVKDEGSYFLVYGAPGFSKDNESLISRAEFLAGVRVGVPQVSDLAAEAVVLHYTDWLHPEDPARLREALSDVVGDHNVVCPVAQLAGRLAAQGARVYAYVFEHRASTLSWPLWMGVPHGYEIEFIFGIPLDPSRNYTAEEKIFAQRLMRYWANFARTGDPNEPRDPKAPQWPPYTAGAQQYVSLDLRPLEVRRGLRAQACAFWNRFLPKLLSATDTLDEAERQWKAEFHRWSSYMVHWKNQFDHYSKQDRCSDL

Consider `C=CC1C(CC2=NCCc3c2[nH]c2ccccc32)C(C(=O)OC)=CO[C@H]1O[C@@H]1O[C@H](CO)[C@@H](O)[C@H](O)[C@H]1O` (stereo partly drawn), for which the IC50 in experiment [1] amounted to 55.1 µM.

On to `C=CC1C(C[C@@H]2NC(C(=O)O)Cc3c2[nH]c2ccccc32)C(C(=O)OC)=CO[C@H]1O[C@@H]1O[C@H](CO)[C@@H](O)[C@H](O)[C@H]1O` (stereo partly drawn), for which the half-inhibitory concentration (IC50) in experiment [1] was 47.1 µM.

As to `C=CC1C(CC2=NCCc3c2[nH]c2ccccc32)C(C(=O)O)=CO[C@H]1O[C@@H]1O[C@H](CO)[C@@H](O)[C@H](O)[C@H]1O` (stereo partly drawn), the half-maximal inhibitory concentration (IC50) in experiment [1] came out at 52.3 µM.

In the case of `C=CC1C(Cc2nc(C(=O)O)cc3c2[nH]c2ccc(O)cc23)C(C(=O)OC)=CO[C@H]1O[C@@H]1O[C@H](CO)[C@@H](O)[C@H](O)[C@H]1O` (stereo partly drawn) [CORDIFOLINE], in experiment [1], the half-inhibitory concentration (IC50) came out at 18.3 µM. In the case of `C=C[C@H]1[C@H](O[C@H]2O[C@H](CO)[C@@H](O)[C@H](O)[C@H]2O)OC=C(C(=O)OC)[C@H]1Cc1nc(C(=O)O)cc2c1[nH]c1ccccc12` [DESOXYCORDIFOLINE], the IC50 in experiment [1] was found to be 49.9 µM. The result in experiment [2] was Active.

`Cc1nc(C(=O)O)cc2c1[nH]c1ccccc12` [HARMAN-3-CARBOXYLIC ACID]: in experiment [1], the IC50 is 45.5 µM. As to `C[C@@H]1O[C@@H](OC[C@H]2O[C@@H](Oc3c(-c4ccc(O)c(O)c4)oc4cc(O)cc(O)c4c3=O)[C@H](O)[C@@H](O)[C@@H]2O)[C@H](O)[C@H](O)[C@H]1O` [RUTIN], the concentration for half-maximal inhibition (IC50) in experiment [1] is 12.3 µM. With `C=C[C@H]1[C@H](O[C@@H]2O[C@H](CO)[C@@H](O)[C@H](O)[C@H]2O)OC=C(C(=O)OC)[C@H]1C[C@@H]1NCCc2c1[nH]c1ccccc21` [STRICTOSIDINE], in experiment [1], the concentration for half-maximal inhibition (IC50) is 56 µM.

For `C=CC1C(C[C@@H]2NCCc3c2[nH]c2ccccc32)C(C(=O)O)=CO[C@H]1O[C@@H]1O[C@H](CO)[C@@H](O)[C@H](O)[C@H]1O` (stereo partly drawn) [STRICTOSIDINIC ACID], the IC50 in experiment [1] was 49.7 µM. Take `C=C[C@H]1[C@@H](/C(=C/O)C(=O)OC)C[C@H]2c3[nH]c4ccccc4c3CCN2[C@H]1O[C@H]1O[C@@H](CO)[C@H](O)[C@@H](O)[C@@H]1O` [TURBINATINE]: the 50% inhibitory concentration (IC50) stood at 1.86 µM on Acetylcholinesterase and 50.9 µM in experiment [1]. In experiment [3], the outcome was Active.

These data come from ChEMBL document CHEMBL1148950, “Indole glucoalkaloids from Chimarrhis turbinata and their evaluation as antioxidant agents and acetylcholinesterase inhibitors” (J Nat Prod, 2004).
